Assay results as given in ChEMBL document CHEMBL2176984, “Target Selectivity of FimH Antagonists” (J Med Chem, 2012).

What was measured:
[1] = target: C-type lectin domain family 4 member K (Homo sapiens, UniProt Q9UJ71); assay: Displacement of biotinylated-TM PAA from human langerin at 50 mM after 3 hrs by colorimetry
How it was run: (§1)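 α-D-mannose served as the positive control at 50 mM final, mixed with streptavidin-HRP-TM-PAA and applied to lectin-coated wells. Wells were coated overnight at 4 °C in HEPES/NaCl/10 mM CaCl2 at pH 7.4 and blocked with BSA. Incubation was 3 h at 25 °C, followed by four washes and ABTS development for 4 min, stopped with oxalic acid, OD 415 nm. Binding is expressed as % of the antagonist-free signal after subtracting the polymer-free background.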

[2] = target: Mannose-binding protein C (Homo sapiens) (UniProt P11226); assay: Displacement of biotinylated-TM PAA from human MBP at 50 mM after 3 hrs by colorimetry; how it was run: as §1
[3] = target: T1, Macrophage mannose receptor 1 (Homo sapiens) (UniProt P22897); assay: Displacement of biotinylated-TM PAA from human MMR at 50 mM after 3 hrs by colorimetry; how it was run: as §1
T1 sequence (whole entry): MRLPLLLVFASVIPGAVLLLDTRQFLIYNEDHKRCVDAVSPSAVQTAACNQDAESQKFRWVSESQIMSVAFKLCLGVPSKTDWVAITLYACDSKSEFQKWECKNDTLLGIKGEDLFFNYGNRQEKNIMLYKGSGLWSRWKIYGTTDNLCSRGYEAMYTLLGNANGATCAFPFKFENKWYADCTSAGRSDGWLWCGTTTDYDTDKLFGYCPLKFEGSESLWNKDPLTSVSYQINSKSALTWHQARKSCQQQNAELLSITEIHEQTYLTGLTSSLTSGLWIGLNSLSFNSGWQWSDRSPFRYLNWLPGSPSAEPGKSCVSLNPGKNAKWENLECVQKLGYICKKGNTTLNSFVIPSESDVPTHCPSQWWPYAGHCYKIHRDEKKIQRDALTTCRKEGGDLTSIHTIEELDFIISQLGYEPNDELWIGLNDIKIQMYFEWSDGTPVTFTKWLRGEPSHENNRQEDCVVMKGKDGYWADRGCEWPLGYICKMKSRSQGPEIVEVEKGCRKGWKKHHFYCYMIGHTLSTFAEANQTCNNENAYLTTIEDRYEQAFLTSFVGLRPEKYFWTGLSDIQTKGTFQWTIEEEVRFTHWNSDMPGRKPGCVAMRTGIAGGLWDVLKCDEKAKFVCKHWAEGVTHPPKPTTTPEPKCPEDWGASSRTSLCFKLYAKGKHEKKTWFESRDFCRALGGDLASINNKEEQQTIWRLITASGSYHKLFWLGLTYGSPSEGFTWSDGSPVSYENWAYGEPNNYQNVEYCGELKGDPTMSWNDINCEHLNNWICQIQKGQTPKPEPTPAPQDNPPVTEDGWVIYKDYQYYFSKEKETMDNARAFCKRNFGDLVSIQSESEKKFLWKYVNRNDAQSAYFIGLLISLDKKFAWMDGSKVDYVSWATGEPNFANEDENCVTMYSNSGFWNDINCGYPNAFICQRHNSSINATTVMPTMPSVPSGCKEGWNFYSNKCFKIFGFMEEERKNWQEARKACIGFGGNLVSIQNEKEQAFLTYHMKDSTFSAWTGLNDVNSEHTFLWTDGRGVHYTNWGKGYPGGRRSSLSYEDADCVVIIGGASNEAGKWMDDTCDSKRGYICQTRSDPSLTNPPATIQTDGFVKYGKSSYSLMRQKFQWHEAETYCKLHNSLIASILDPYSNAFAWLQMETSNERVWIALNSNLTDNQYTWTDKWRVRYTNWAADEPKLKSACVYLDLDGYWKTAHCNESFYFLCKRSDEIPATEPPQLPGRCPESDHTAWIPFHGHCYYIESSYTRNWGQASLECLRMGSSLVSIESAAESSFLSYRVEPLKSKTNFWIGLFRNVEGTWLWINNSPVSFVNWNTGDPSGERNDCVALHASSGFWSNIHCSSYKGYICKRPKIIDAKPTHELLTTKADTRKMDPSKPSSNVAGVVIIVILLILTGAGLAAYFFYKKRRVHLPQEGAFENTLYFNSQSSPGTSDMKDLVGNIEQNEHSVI

[4] = target: T2, C-type lectin domain family 4 member M (Homo sapiens) (UniProt Q9H2X3); assay: Displacement of biotinylated-TM PAA from human DC-SIGNR at 50 mM after 3 hrs by colorimetry; how it was run: as §1
T2 sequence (whole entry): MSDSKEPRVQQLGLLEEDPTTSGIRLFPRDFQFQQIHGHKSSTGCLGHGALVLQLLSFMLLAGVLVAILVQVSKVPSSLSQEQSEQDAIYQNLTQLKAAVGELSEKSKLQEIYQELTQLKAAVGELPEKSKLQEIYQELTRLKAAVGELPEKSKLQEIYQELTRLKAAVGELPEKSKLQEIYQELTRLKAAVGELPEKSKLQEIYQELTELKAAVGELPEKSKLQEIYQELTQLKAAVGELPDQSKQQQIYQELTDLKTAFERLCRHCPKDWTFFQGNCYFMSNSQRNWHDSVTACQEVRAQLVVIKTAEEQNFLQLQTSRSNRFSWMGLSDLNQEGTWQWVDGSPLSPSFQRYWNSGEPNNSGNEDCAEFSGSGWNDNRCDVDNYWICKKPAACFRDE

[5] = target: T3, CD209 antigen (Homo sapiens) (UniProt Q9NNX6); assay: Displacement of biotinylated-TM PAA from human DC-SIGN at 50 mM after 3 hrs by colorimetry; how it was run: as §1
T3 sequence (whole entry): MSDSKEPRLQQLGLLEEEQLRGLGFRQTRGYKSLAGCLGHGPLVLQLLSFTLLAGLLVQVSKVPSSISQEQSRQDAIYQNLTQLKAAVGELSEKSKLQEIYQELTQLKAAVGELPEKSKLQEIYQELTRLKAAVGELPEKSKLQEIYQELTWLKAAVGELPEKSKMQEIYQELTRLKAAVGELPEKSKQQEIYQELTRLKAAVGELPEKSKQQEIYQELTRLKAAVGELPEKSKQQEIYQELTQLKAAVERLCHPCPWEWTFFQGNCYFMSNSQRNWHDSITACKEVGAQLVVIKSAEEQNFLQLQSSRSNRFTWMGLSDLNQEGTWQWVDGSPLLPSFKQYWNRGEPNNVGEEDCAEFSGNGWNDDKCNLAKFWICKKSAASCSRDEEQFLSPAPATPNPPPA

[6] = target: T4, C-type lectin domain family 6 member A (Homo sapiens) (UniProt Q6EIG7); assay: Displacement of biotinylated-TM PAA from human Dectin-2 at 50 mM after 3 hrs by colorimetry; how it was run: as §1
T4 sequence (whole entry): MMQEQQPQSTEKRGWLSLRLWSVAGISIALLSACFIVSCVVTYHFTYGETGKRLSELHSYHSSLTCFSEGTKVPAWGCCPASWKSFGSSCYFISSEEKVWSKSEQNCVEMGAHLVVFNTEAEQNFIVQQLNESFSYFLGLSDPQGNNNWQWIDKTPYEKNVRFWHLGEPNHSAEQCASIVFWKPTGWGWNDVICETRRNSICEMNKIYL

[7] = target: T5, Pulmonary surfactant-associated protein D (Homo sapiens) (UniProt P35247); assay: Displacement of biotinylated-TM PAA from human SP-D at 50 mM after 3 hrs by colorimetry; how it was run: as §1
T5 sequence (whole entry): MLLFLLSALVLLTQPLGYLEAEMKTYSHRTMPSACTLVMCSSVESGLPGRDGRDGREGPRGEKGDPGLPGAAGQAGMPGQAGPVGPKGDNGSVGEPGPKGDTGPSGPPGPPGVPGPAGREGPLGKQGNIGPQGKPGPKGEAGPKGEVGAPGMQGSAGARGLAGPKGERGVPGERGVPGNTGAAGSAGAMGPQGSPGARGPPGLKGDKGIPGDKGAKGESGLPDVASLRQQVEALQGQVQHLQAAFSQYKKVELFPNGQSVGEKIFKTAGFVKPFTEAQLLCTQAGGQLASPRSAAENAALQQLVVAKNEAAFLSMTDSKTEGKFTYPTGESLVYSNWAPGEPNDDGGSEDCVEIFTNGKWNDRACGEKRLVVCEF

Escherichia coli = assay: Displacement of biotinylated-TM PAA from Escherichia coli FimH expressed in Escherichia coli HM125 at 50 mM after 3 hrs by colorimetry; how it was run: as §1
[8] = target: T6, C-type lectin domain family 4 member C (Homo sapiens) (UniProt Q8WTT0); assay: Displacement of biotinylated-TM PAA from human DLEC at 50 mM after 3 hrs by colorimetry; how it was run: as §1
T6 sequence (whole entry): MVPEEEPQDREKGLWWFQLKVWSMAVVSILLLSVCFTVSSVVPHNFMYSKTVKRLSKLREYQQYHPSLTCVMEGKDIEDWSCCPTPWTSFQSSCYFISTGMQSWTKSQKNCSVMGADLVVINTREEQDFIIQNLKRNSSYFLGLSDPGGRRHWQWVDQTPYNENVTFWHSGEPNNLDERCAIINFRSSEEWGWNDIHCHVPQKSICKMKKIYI

Measured: inhibition

Mannose-binding protein C (Homo sapiens), sequence (P11226 whole entry): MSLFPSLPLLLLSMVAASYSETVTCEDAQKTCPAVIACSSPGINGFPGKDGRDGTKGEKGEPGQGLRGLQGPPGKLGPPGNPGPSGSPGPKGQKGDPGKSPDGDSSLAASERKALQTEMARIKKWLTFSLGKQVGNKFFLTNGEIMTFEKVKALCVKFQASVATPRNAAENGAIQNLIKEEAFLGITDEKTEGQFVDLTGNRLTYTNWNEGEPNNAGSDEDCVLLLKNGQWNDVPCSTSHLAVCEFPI
C-type lectin domain family 4 member K, sequence (Q9UJ71 whole entry, the tested form may be a part): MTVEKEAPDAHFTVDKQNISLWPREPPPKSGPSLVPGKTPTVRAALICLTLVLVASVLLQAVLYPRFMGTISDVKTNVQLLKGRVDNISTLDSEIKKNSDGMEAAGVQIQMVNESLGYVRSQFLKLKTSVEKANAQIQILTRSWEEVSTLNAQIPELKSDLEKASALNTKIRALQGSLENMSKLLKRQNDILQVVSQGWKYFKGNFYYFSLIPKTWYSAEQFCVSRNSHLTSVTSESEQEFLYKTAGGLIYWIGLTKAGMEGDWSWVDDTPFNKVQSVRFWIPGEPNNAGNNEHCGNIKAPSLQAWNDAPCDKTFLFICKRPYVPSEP

OC[C@H]1OC(O)[C@@H](O)[C@@H](O)[C@@H]1O (some centres undefined)
> 90%: all assays above
